Measured values reported in publication PMC5107128 (Pharmacological research, 2016).

How the values were obtained:
WM266-4 cells [1] = test: Scratch migration assay; assay type: cell-based, human
melanoma cell lines = test: Cell proliferation assay; assay type: cell-based, human
How it was run: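 Crystal violet growth assay. Melanoma cells were kept in DMEM with 10% FCS, 1% glutamine and 1% penicillin-streptomycin. They were seeded at 16,000/cm2 in triplicate and treated with 0.32 µM test compound or DMSO vehicle. shMT1-MMP WM266-4 cells received recombinant MMP2 at 25ng/ml. At each time point cells were fixed in 10% buffered formalin and stained with crystal violet. Growth is expressed relative to controls.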

[2] = cited from earlier work
RAC1 = RAC1 activity assay; assay type: cell-based, human; conditions: WM266-4 cells, 0.32 µM, 24 hours
How it was run: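 Cells at 70% confluency were serum-starved in DMEM with 0.5% serum for 24 h, then serum-free for a further 24 h. They were lysed in the G-LISA kit buffer. Equal protein amounts were added to Rac1-GTP-binding wells, and active RAC1 was read at OD 490 nm.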

MMP2 [3] = test: Gelatin zymography of conditioned medium; assay type: cell-based, human; conditions: WM266-4 cells, 0.32 µM
How it was run: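 WM266-4 cells were treated with 0.32µM test compound or DMSO, and serum-free conditioned medium was collected. Medium was concentrated on a 30K cutoff device, and 10 μg protein was run on 8% SDS-PAGE containing 2 mg/ml gelatin. Gels were washed in 2.5% Triton X-100, then incubated overnight at 37°C in 50 mM Tris-HCl, 5 mM CaCl2, 0.1% Triton X-100, pH 7.8. Gels were Coomassie R250-stained 45 min, then destained.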

MT1-MMP = MT1-MMP (Homo sapiens, UniProt P50281); test: MT1-MMP activity assay; assay type: cell-based; conditions: WM266-4 cells, 0.32 µM, overnight
How it was run: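 WM266-4 cells treated overnight with test compound (0.32 µM final). Comparators were a neutralizing antibody (1 μg/ml), recombinant MT1-MMP (0.5 μg/ml) or shMT1-MMP expression. Membranes extracted by three freeze-thaw cycles, sonicated, pelleted (30 min, 13 000 g, 4°C) and resuspended in PBS. Equal protein incubated with fluorogenic substrate Mca-PLGL-Dap(Dnp)-AR-NH2; fluorescence read at Ex/Em […].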

WM266-4 cells [4] = test: Transwell Matrigel invasion assay; assay type: cell-based, human
How it was run: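 25 × 10^4 WM266-4 cells in suspension were treated with 0.16 or 0.32µM test compound; shMT1-MMP cells got recombinant MMP2 at 25ng/ml. Cells were placed in 8-µm-pore inserts, uncoated or coated with growth-factor-reduced Matrigel, with DMEM plus 5% FBS below. After 24 h, cells on the bottom membrane were fixed in 4% formaldehyde and stained with Coomassie. Stain was extracted in 10% acetic acid and read at […], in triplicate. Invasion % = Matrigel/control insert × 100.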

[5] = cited from earlier work; remark: listed apart in the source
WM266-4 cells [6] = test: Orthotopic melanoma model: WM266-4 cells intradermally in NOD/SCID mice; assay type: in vivo
How it was run: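 Male NOD/SCID mice (5–8 weeks) received 2 × 10^6 luciferase-transduced WM266-4 cells intradermally in dorsal flanks (9 control, 18 treated tumors). Dosing began at about 120 mm3 mean tumor volume: 25 mg/Kg once daily subcutaneously, from 7.5 mg/ml in sterile PBS, filter-sterilized. Tumor volume taken as (w2 × l) × 0.52 and normalized to time 0. Primary tumors resected at day 42. Lung bioluminescence checked twice weekly. Lungs/thymi S100-stained at 30 weeks post-surgery.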

other MMPs = conditions: cited from earlier work
prostate cancer = conditions: cited from earlier work
MMP2 [7] = target: T1, MMP2 (Homo sapiens, UniProt P08253); conditions: cited from earlier work
T1 sequence (P08253 110-660): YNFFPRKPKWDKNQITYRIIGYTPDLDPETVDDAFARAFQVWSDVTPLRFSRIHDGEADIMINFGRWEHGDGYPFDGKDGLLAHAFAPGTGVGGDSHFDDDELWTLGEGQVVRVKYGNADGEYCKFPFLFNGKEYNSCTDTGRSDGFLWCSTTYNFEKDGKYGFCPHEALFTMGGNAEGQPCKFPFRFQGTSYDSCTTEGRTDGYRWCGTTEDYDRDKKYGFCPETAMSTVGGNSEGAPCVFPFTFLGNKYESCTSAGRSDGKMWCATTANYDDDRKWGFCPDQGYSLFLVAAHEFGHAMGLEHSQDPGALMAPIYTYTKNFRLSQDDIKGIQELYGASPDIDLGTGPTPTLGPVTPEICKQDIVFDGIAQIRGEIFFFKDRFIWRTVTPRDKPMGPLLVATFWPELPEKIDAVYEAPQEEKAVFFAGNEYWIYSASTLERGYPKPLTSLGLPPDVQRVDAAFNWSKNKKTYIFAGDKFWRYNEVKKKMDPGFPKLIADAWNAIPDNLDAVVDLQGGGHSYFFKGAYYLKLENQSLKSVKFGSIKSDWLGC

[8] = WM266-4 cells, recombinant MMP2 25ng/ml

For `Nc1ccc(Oc2ccc(S(=O)(=O)CC3CS3)cc2)cc1` (stereo not shown) [ND-322], the “motility (migration) of WM266-4 melanoma cells” value (WM266-4 cells [1]; 0.16 and 0.32 µM, dose dependent) is given as “inhibited significantly”, the “cell growth of several melanoma cell lines” value (melanoma cell lines; 0.32 µM) is given as “inhibited cell growth” and the “tolerability in a model of wound healing” value [2] is given as “well tolerated”. The “activity of the small GTPase RAC1” value (RAC1) was “reduce the activity”, the “MMP2 activation by gelatin zymography” value (MMP2 [3]) was “inhibited MMP2 activation” and the MT1-MMP activity (MT1-MMP) was “as effective as antibody neutralization and knockdown”. The “invasion capacity of WM266-4 melanoma cells” value (WM266-4 cells [4]; 0.16 and 0.32 µM, 24 hours, dose dependent) was “inhibited significantly”, the “crossing of the blood/brain barrier” value [5] was “cross the blood/brain barrier” and the “tumor growth compared to controls” value (WM266-4 cells [6]; 25 mg/Kg/day subcutaneously, NOD/SCID mice) was “reduced tumor growth significantly”. The “body weight over time” value (WM266-4 cells [6]; 25 mg/Kg/day, NOD/SCID mice) was “maintained their weight”, the tolerability of treatment (WM266-4 cells [6]; 25 mg/Kg/day, NOD/SCID mice) was “well tolerated” and the “mice presenting with tumor cells in the lungs (lung metastasis)” value (WM266-4 cells [6]; 30 weeks post-surgery, control animals 90%) was 40%. For the same molecule, the “inhibition of other MMPs” value (other MMPs) was “does not inhibit or poorly inhibits”.

For `O=S(=O)(CC1CS1)c1ccc(Oc2ccccc2)cc1` (stereo not shown) [SB-3CT, reference compound], the “bone metastasis in a xenograft model of prostate cancer” value (prostate cancer) is listed as “effectively prevent bone metastasis” and the “crossing of the blood/brain barrier” value [5] is listed as “cross the blood/brain barrier”.

For “TIMP1: tissue inhibitor of matrix metalloproteinase (TIMP)1”, the “residence time bound to MMP2” value (MMP2 [7]) is listed as 6.9 min.

B1: recombinant active MMP2: recombinant active MMP2 added to cells at 25ng/ml (protein, UniProt P08253 110-660, looked up)
72 kDa type IV collagenase: T1 sequence (P08253 110-660)
In the case of B1, the “rescue of cell motility in cells expressing shMT1-MMP” value (WM266-4 cells [1]; WM266-4 cells, recombinant MMP2 25ng/ml, 24 hours) is reported as “rescued”, the “rescue of cell growth in cells expressing shMT1-MMP” value (melanoma cell lines; [8]) is reported as “did not rescue cell growth” and the “rescue of cell invasion in cells expressing shMT1-MMP” value (WM266-4 cells [4]; [8]) is reported as “rescued”.
